Like-named read-outs stand apart in the source and are kept apart here.
Key:
EcIspF = target: T1, EcIspF (Escherichia coli, UniProt P62617); assay: SPR binding assay with immobilized EcIspF; conditions: for fold weaker binding than CMP: SPR KD comparison; for ΔG: ΔG = −RT ln Kd
T1 sequence (P62617 1-159): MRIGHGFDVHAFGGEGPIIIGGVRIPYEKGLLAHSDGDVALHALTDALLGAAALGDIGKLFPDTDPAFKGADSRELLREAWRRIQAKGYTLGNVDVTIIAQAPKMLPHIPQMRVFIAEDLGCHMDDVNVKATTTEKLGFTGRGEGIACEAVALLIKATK
Procedure, shortened: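 E. coli IspF expressed in BL21(DE3), >95% pure, amine-coupled to CM5 chip (diluted to ~100 μg/mL final in 10 mM acetate pH 5.5) to 4500–5500 RU. Ligand series 0.1 μM–10 mM run at 10 °C, 30 μL/min, in 50 mM sodium phosphate pH 7, 2 mM MgCl2, 0.005% P20. Each injection in triplicate with 40 min buffer regeneration. Blank-subtracted steady-state RU fit to 1:1 Langmuir model.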

E. coli LpxC = conditions: cited from earlier work
LpxC = conditions: cited from earlier work
[1] = Δg = ΔG/N, N = number of non-hydrogen atoms, Table 5

| Compound | ΔG (EcIspF) [kcal/mol] | ligand efficiency (Δg) (EcIspF; [1]) [kJ·mol^−1/non-H atom] | ligand efficiency (Δg) (EcIspF) [kJ·mol^−1/non-H atom] | other results |
| --- | --- | --- | --- | --- |
| Nc1ccn([C@H]2O[C@@H](CO)[C@H]3OP(=O)(O)O[C@H]32)c(=O)n1 (mixture of isomers) [Compound 6] | – | – | – | fold weaker binding than CMP (EcIspF): about 20 fold |
| O=C(O)C1COC(c2ccccc2)=N1 (stereo not shown) [4,5 dihydro-2-phenyloxazole-4-carboxylic acid] | – | – | – | IC50 (E. coli LpxC): > 400 µM |
| Nc1ccn([C@@H]2O[C@H](COP(=O)(O)O)[C@@H](O)[C@@H]2O)c(=O)n1 [AraCMP] | -2.23 | −0.44 | – | fold weaker binding than CMP (EcIspF): 20 fold |
| Nc1ccn([C@@H]2O[C@H](COP(=O)(O)O)[C@@H](O)[C@H]2O)c(=O)n1 [CMP] | -3.941 | −0.79 | −0.79 | – |
| N[C@@H](Cc1c[nH]c2ccccc12)C(=O)NO [Compound 13, 2-amino-N-hydroxy-3-(1H-indol-3-yl)-propionimidic acid] | – | −2.04 | −2.04 | – |
| CC(=O)N[C@H]1[C@@H](OP(=O)(O)OP(=O)(O)OC[C@H]2O[C@@H](n3ccc(=O)[nH]c3=O)[C@H](O)[C@@H]2O)O[C@H](CO)[C@@H](O)[C@@H]1O [UDP-GlcNAc] | – | – | – | Km (LpxC; substrate of LpxC): > 20000 µM |
| UDP-3-acyl-GlcNAc | – | – | – | Km (LpxC; natural substrate of LpxC): 2.1 µM |

Second part, led by results:

| ΔG (EcIspF) [kcal/mol] | ligand efficiency (Δg) (EcIspF; [1]) [kJ·mol^−1/non-H atom] | ligand efficiency (Δg) (EcIspF) [kJ·mol^−1/non-H atom] | Compound | other results |
| --- | --- | --- | --- | --- |
| -1.81 | −0.42 | – | Nc1ccn(CC(CO)OCP(=O)(O)O)c(=O)n1.O.O (stereo in doubt) [CDV, [(2R)-1-(4-amino-2-oxo-pyrimidin-1-yl)-3-hydroxy-propan-2-yl] oxymethylphosphonic acid] | – |
| -3.929 | −0.82 | – | Nc1ccn([C@@H]2O[C@@H]3COP(=O)(O)O[C@H]3[C@H]2O)c(=O)n1 [Compound 7] | – |
| -3.489 | −0.81 | −0.81 | Nc1nc(=O)n([C@@H]2O[C@H](CO)[C@@H](O)[C@H]2O)cc1F [FLUC] | – |
